The values that follow come from ChEMBL document CHEMBL1126952, “Synthesis and antitumor properties of an anthraquinone bisubstituted by the copper chelating peptide Gly-Gly-L-His” (J Med Chem, 1993).

One data set deals with Nucleic Acid. Briefly: Thermal denaturation of calf-thymus DNA was evaluated. It is filed as functional. The following applies: Bos taurus. Put shortly:
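Calf thymus DNA (% GC 42) at 2 × 10^-4 M in 0.1 SSC (0.15 M NaCl/0.015 M sodium citrate, pH 7.0). Six curves at P/DNA = 0, 0.2, 0.4, 0.6, 0.8 and 1. A260 followed from 20 to 95 °C at 1 °C/min in a 10-mm cell. Tm = midpoint of the hyperchromic transition.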

The species named for the next data set is Homo sapiens. Put plainly: In vitro inhibitory activity against MCF-7 mammary cell line. The following applies: MCF7, read-out: ID50 (the source's name). In kind it is functional. An outline of the steps:
(§1)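 Exponentially growing cells exposed 3 days to drug at final 10^-9 to 10^-4 M. L1210: RPMI 1640 + 10% FCS, seeded 1.5 × 10^5 cells/mL in flasks. MCF7: DMEM + 10% FCS, 10^5 cells/well in 6-well plates. Growth and viability by trypan blue counting; ID50 = concentration inhibiting growth by 50% of control.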

The species entered for data set [1] is Mus musculus. Briefly: In vitro cytotoxicity against L1210 leukemia cell line. In kind it is functional. The note with it: read-out: LD50 (the source's name). Put shortly: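 L1210 mouse lymphocytic leukemia cells in RPMI 1640 with 10% (v/v) foetal calf serum, in exponential growth, seeded at 1.5 × 10^5 cells/mL in flasks; drug added at final 10^-9 to 10^-4 M for 3 days. Growth and viability counted by trypan blue staining; ID50 is the concentration inhibiting cell growth by 50% of control.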

The species entered for data set [2] is Mus musculus. Put plainly: In vitro inhibitory activity against L1210 leukemia cell line. It is filed as functional. The note with it: read-out: ID50 (the source's name). Put shortly:
as §1

Data set [3] in a line: Therapeutic effect against P388 leukemia in mice on days 1, 5 and 9 after administration of 1.6 mg/kg dose expressed as median survival time of treated and control mice (in vivo). It is filed as organism-based. The arrangement: dose 1.6 mg/kg. The following applies: mouse. Put shortly:
(§2)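 DBA2 mice implanted ip with 10^6 P388 cells on D0; drug given ip on D1, D5, D9. Groups of 7 treated mice, 10 untreated controls. Mice weighed daily; study ended D45. T/C (%) = median survival time of treated over control group.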

Data set [4] in a line: Therapeutic effect against P388 leukemia in mice on days 1, 5 and 9 after administration of 5 mg/kg dose expressed as median survival time of treated and control mice (in vivo). In kind it is organism-based. The arrangement: dose 5 mg/kg. The following applies: mouse. An outline of the steps:
as §2

Data set [5] in a line: Therapeutic effect against P388 leukemia in mice on days 1, 5 and 9 after administration of 10 mg/kg dose expressed as median survival time of treated and control mice (in vivo). In kind it is organism-based. Set-up: dose 10 mg/kg. The note with it: mouse. Put shortly:
as §2

A short description of data set [6]: Therapeutic effect against P388 leukemia in mice on days 1, 5 and 9 after administration of 25 mg/kg dose expressed as median survival time of treated and control mice (in vivo). It is filed as organism-based. The arrangement: dose 25 mg/kg. The following applies: mouse. Put shortly: as §2

SMILES strings stand for the structures.

In the case of `NCC(=O)NCC(=O)N[C@@H](Cc1c[nH]cn1)C(=O)NCCNc1ccc(NCCNC(=O)[C@@H](Cc2c[nH]cn2)NC(=O)CNC(=O)CN)c2c1C(=O)c1c(O)ccc(O)c1C2=O`, in the data set on Nucleic Acid, the ΔTm (in general, the change in melting temperature against a reference sample) is 17.1 °C.

In the case of `NCC(=O)NCC(=O)N[C@@H](Cc1c[nH]cn1)C(=O)NCCNc1ccc(NCCNC(=O)[C@H](Cc2c[nH]cn2)NC(=O)CNC(=O)CN)c2c1C(=O)c1c(O)ccc(O)c1C2=O` [listing 1 of 2 here], the IC50 was determined as 800 nM in the data set filed under Homo sapiens and 50 nM in the data set listed under Mus musculus [2]. The CC50 in the data set listed under Mus musculus [1] amounted to 70 nM.

On to `O=C1c2c(O)ccc(O)c2C(=O)c2c(NCCNCCO)ccc(NCCNCCO)c21` [MITOXANTRONE], for which the ΔTm in the data set with Nucleic Acid stood at 15.9 °C. In addition, the values for the IC50 in the data set listed under Homo sapiens and in the data set listed under Mus musculus [2] were 270 nM and 7 nM, respectively. Further, in the data set filed under Mus musculus [1], the CC50 is 7 nM. For the same molecule, in data set [3], the T/C was found to be 190.

Consider `NCCCC(NC(=O)[C@@H](Cc1c[nH]cn1)NC(=O)CNc1ccc(O)c2c1C(=O)c1c(O)ccc(O)c1C2=O)C(=O)O` (stereo partly drawn), for which the ΔTm with Nucleic Acid was 11.3 °C.

On to `NCC(=O)NCC(=O)N[C@@H](Cc1c[nH]cn1)C(=O)NCCNc1ccc(NCCNC(=O)[C@H](Cc2c[nH]cn2)NC(=O)CNC(=O)CN)c2c1C(=O)c1c(O)ccc(O)c1C2=O` [listing 2 of 2 here], for which the T/C in data set [4] is listed as 140; in data set [5] it was 150; in data set [6], 230.
